STAT3 inh-1: IL-6 driven STAT3 reporter inhibitors, primary screen, U3A cells, luciferase, luminescence, MLSCN library; hit rate 0.89% among 190,000; IL-6 STAT3-luciferase reporter; host cell line lacks STAT1; inhibition, % at 5.5 µM;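 active = inhibition above the mean inhibition across all screened compounds plus 3 SD, cut at about 44% in these data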;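 note: 0% = DMSO only wells and 100% = 100 µM nifuroxazide control wells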
FLuc inhib CS: firefly luciferase enzyme inhibitors, primary screen, artefact control for luciferase-based inhibitor screens, biochemical, luminescence, ATPLite; hit rate 1.5% among 200,000; 10 min; Luciferin 4-monooxygenase (Photinus pyralis), P08659; inhibition, % at 10 µM;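 active = inhibition above about 50% when tested at 10 µM, limit read from the data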
Target sequence (P08659 whole entry, looked up): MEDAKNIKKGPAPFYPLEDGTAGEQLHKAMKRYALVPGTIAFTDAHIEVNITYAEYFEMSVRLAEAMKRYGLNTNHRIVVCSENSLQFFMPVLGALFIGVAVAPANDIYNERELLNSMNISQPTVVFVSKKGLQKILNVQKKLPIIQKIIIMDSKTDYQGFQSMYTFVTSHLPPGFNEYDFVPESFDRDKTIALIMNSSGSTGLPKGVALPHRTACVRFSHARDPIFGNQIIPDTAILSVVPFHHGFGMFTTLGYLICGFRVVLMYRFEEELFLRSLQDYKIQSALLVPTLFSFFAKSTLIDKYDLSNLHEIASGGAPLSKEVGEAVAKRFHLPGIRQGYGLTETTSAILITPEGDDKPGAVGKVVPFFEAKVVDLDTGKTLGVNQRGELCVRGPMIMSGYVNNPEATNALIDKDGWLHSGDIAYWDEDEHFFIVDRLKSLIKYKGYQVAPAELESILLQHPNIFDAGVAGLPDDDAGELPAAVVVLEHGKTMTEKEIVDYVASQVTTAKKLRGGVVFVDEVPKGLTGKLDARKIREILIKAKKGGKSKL
HSP90 refold inh: HSP90 inhibitors, primary screen, cell lysate, luminescence | inhibition, % at 5.6 µM | Heat shock protein HSP 90 (rabbit reticulocyte lysate; luciferase refolding) | Rabbit reticulocyte lysate, luciferase refolding luminescence, 3 h | hit rate 0.91% among 290,000;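 active = inhibition above the screen-wide mean plus 3 SD, computed separately per campaign, cut at about 16% in these data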;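 note: 0% = DMSO wells and 100% = 60 µM geldanamycin wells; inhibitors lower the luminescence because luciferase stays unfolded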
FLuc act counter: FLuc activators, initial screening, artefact control for FLuc-dependent activation tests, biochemical, ATPlite luminescence. Luciferin 4-monooxygenase (Photinus pyralis), P08659. ATPlite luciferase biochemical, 10 min; 0 = ATP-free wells, 1 = DMSO control. activation factor at 10 µM. 200,000 tested, under 10 active. AID 1027, 2008;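 active = luciferase activation factor, scaled between plate controls, of at least 2 with compound at 10 µM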
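test system = cell-free luciferase reagent | medium = PBS as buffer for the ATP substrate | dosing = test compounds dosed from 2 mM stocks in 100% DMSO | incubation = 10 min at ambient temperature | detection = luminescence measurement of luciferase light output | benchmarks = low control with PBS replacing ATP, high control enzyme plus ATP without compound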
PPC-1+TRAIL kill: compounds killing PPC-1 cancer cells with TRAIL present, primary screen, TRAIL potentiator project, ATPLite luminescence, uHTS; PPC-1 cells + TRAIL, ATPLite viability luminescence; cell killing (% activity), % at 4 µM or 5 µM; hit rate 0.41% among 220,000; AID 1443, 2008;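 active = cell killing above 50% in the first pass at 4 µM, then a duplicate retest at 5 µM averaging 50% or more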;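 note: plate controls were cells with TRAIL plus DMSO for no effect and medium-only wells lacking cells for full effect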
TRAIL sens C8: viability loss with TRAIL in NB7+C8 cells, primary screen, TRAIL sensitizer project, cell-based, ATPlite luminescence; inhibition (viability loss, TRAIL sensitization), % at 10 µM; hit rate 1% among 360,000;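 active = compounds causing at least 50% loss of cell viability in the single-dose screen, relative to plate controls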
STAT3 inh-2: STAT3 reporter inhibitors, retest of hits, confirmation, U3A cells, luciferase, luminescence; shares compounds with STAT3 inh-1; IL-6 STAT3 luciferase reporter; cell line lacks STAT1; inhibition, % at 5.7 µM; hit rate 45% among 1,200;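 active = inhibition above the hit cutoff computed for the primary STAT3 screen, cut at about 44% in these data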;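 note: 0% = IL-6 plus DMSO and 100% = IL-6 plus nifuroxazide control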
NFkB inh 2: NF-kB reporter inhibitors in human cells, confirmation, counter-screen for STAT3 inhibitor project, cell-based, HEK293T, luciferase, TNF-alpha stimulus; shares compounds with STAT3 inh-1; TNF-alpha induced; inhibition, % at 5.7 µM; hit rate 36% among 1,200;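 active = inhibition above the mean of solvent-only control wells plus 3 SD, cutoff set per campaign, cut at about 13% in these data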;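 note: 0% = TNF-alpha with DMSO and 100% = TNF-alpha with MG high control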
STAT1 inh STAT3c: STAT1 reporter inhibitors, IFN-gamma induced, confirmation, counter-screen for STAT3 inhibitor project, cell-based, NIH 3T3, luciferase luminescence | shares compounds with STAT3 inh-1 | NIH 3T3 STAT1-luciferase reporter | AID 1317, 2008 | inhibition, % at 5.7 µM | hit rate 27% among 1,200;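 active = inhibition above the mean plus 3 SD of solvent-only control wells, limit set per screening run, cut at about 16% in these data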;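 note: 0% = DMSO with IFN-gamma and 100% = nifuroxazide control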
PPC-1 tox: cytotoxicity in PPC-1 cells, confirmation, cytotoxicity control for TRAIL apoptosis potentiator project, cell-based, ATP content luminescence. AID 1447, 2008. PPC-1 viability, ATPlite luminescence, overnight. cytotoxicity, % at 5 µM. shares compounds with PPC-1+TRAIL kill. hit rate 50% among 1,200;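 active = reconfirmed compounds whose average cytotoxicity reaches 50% or more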;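 note: 0% = DMSO-treated cells and 100% = wells holding medium but no cells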
HSP90 inh confirm: HSP90 inhibitors, confirmation, cell lysate, luminescence | hit rate 64% among 2,300 | rabbit reticulocyte lysate, luciferase refolding luminescence, 3 h | inhibition, % at 5.9 µM | shares compounds with HSP90 refold inh; in the data active = inhibition above about 18%;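 note: 0% = vehicle wells and 100% = reference inhibitor wells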
FLuc counter: firefly luciferase inhibitors, HSP90 counter-screen, confirmation, artefact control for HSP90 inhibitor project, biochemical, luminescence, triplicate; shares compounds with HSP90 refold inh; inhibition, % at 5.9 µM; purified native firefly luciferase; hit rate 48% among 2,300; AID 1847, 2009;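 active = inhibition above the mean inhibition of all tested sample wells plus 3 SD, cut at about 10% in these data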;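 note: 0% = DMSO with luciferase and 100% = wells lacking luciferase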
Starred values were filed as active, the others as inactive; / = no result given. Hits are enriched below; roughly 2.2% of the tested compounds scored in any of these assays.

SMILES	STAT3 inh-1	FLuc inhib CS	HSP90 refold inh	FLuc act counter	PPC-1+TRAIL kill	TRAIL sens C8	STAT3 inh-2	NFkB inh 2	STAT1 inh STAT3c	HSP90 inh confirm	FLuc counter	others
CC(C)OC(=O)c1sc2nc(-c3ccccc3)ccc2c1N	61*	73*	44*	0.3	32	54*	17	-23	-163	54*	52*
COC(=O)c1ccc(COc2ccc(C=O)cc2)o1	/	/	0	/	/	-6	/	/	/	/	/
COc1cccc(NC(=O)COc2ccc(Br)c(C)c2)c1	/	/	-4	/	/	3	/	/	/	/	/
CCn1nnc(NC(=O)c2cccnc2)n1	16	-8	3	1.1	8	-9	/	/	/	/	/
CN(CCOc1ccccc1)C(=O)c1ccc2c(c1)OCO2	/	/	/	/	/	-4	/	/	/	/	/
CCCCCCn1c(=O)[nH]c2nc3cc(N)ccc3nc2c1=O	-6	3	3	1	3	/	/	/	/	/	/
O=[N+]([O-])c1ccccc1NC(=S)N/N=C/c1ccc(O)c(O)c1	68*	7	43*	0.9	26	-14	48*	-9	-47	2	-21
CCN(CC)S(=O)(=O)c1ccc(N2CCN(C)CC2)c(NC(=O)Nc2ccc(C)cc2)c1	/	/	-3	/	/	9	/	/	/	/	/
CCOc1ccc(/C=N/OCC(=O)NCc2ccco2)cc1	6	-2	6	1	8	-9	/	/	/	/	/
Cc1ccc(-c2nc3ccc([N+](=O)[O-])cc3[nH]2)cc1	77*	61*	25*	0.4	32	34	32	-15	-127	42*	43*
N/C(=N\OC(=O)c1ccc2ccccc2c1)c1cccc([N+](=O)[O-])c1	2	38	0	0.6	-7	1	/	/	/	/	/
Oc1ccccc1N=Nc1ccccc1O	12	1	-2	1	43	34	/	/	/	/	/	PPC-1 tox=41
N#Cc1ccccc1NC(=O)CNc1ccccc1N1CCCCC1	-42	-9	-1	1.1	-13	-6	/	/	/	/	/	PPC-1 tox=-24
COc1ccc2oc(=O)c(-c3nnc(NCc4ccco4)s3)cc2c1	-3	1	4	1	5	12	/	/	/	/	/
COC(=O)c1cn[nH]c1NC(=S)Nc1ccc(C)cc1Cl	50*	54*	36*	0.5	18	7	10	-24	-170	41*	41*
CCOC(=O)c1sc(NC(=O)c2sccc2C)cc1C	27	46	0	0.5	35	34	/	/	/	/	/
Cc1ccc(NC(=O)COC(=O)c2ccco2)cc1	2	27	-2	0.7	6	-2	/	/	/	/	/
CCOc1ccc2nc(-c3ccccc3)[nH]c2c1	50*	84*	19*	0.2	48	69*	22	-17	-110	21*	13*	PPC-1 tox=56*
Cc1cnc2c(c1)C(=O)c1ccccc1-2	/	/	9	/	/	11	/	/	/	/	/
O=C(Nc1ccccn1)c1onc2c1CCCC2	69*	87*	36*	0.1	67*	77*	53*	16*	-12	76*	68*
Cc1nc(-c2ccc(NC(=O)c3ccccc3)cc2)cs1	71*	88*	21*	0.1	64*	76*	23	-23	-126	40*	28*	PPC-1 tox=61*
O=C(/C=C/c1ccccc1Cl)Nc1cccc(O)c1	64*	84*	23*	0.2	45	72*	24	14*	17*	36*	15*
COc1ccc2c(c1)c(=O)oc1c(C)c(OC(C)C(=O)N[C@@H](Cc3c[nH]c4ccc(O)cc34)C(=O)O)ccc12 (stereo partly specified)	/	/	-6	/	/	-12	/	/	/	/	/
Cc1cc(C)c(C#N)c(SCc2nnc(-c3ccccc3)o2)n1	67*	-1	67*	1	72*	69*	12	-3	-86	58*	33*
Cc1ccc(C(=O)CSc2nnnn2C(C)C)c(C)c1	78*	54*	56*	0.5	19	21	49*	22*	-24	79*	72*
SMILES	STAT3 inh-1	FLuc inhib CS	HSP90 refold inh	FLuc act counter	PPC-1+TRAIL kill	TRAIL sens C8	STAT3 inh-2	NFkB inh 2	STAT1 inh STAT3c	HSP90 inh confirm	FLuc counter	others
CN1CCN(CC(O)COc2ccc(Cl)cc2)CC1 (stereo unspecified)	-1	-7	1	1.1	0	-6	/	/	/	/	/	PPC-1 tox=-16
CCn1cc(CCC(=O)NC2CCCC2)c2ccccc21	/	/	-4	/	/	-23	/	/	/	/	/
CCN(CC)c1ccc(C(=O)Nc2cccc(F)c2)cc1	35	42	1	0.6	16	42	/	/	/	/	/	PPC-1 tox=16
Nc1ccc(-c2cnc(-c3ccc(N)cc3)nc2)cc1	49*	74*	21*	0.3	-10	73*	5	-33	-106	26*	19*
COc1ccc(C(=O)Nn2c(SCC(=O)NCc3ccco3)nc3ccccc3c2=O)cc1	67*	54*	56*	0.5	34	33	34	24*	-50	65*	65*	PPC-1 tox=35
c1ccc(-c2ccc(-c3ccccn3)nn2)nc1	51*	60*	28*	0.4	16	/	38	0	-44	54*	36*

Screening results as filed in PubChem BioAssay.
